Experimental data published in ChEMBL document CHEMBL1157436, “Efficient synthesis and neuroprotective effect of substituted 1,3-diphenyl-2-propen-1-ones” (2008).

Columns and labels:
Format in all cases: functional
[1] = DPPH radical scavenging activity at 50 uM
[2] = tested on: BV-2; assay: Inhibition of NO production in LPS-induced mouse BV2 microglia cells at 20 uM
In short: (§1)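 BV-2 microglia were exposed to LPS (1 µg/mL) alone or with compound at 10 or 20 µM for 24 h at 37 °C. Nitrite was then measured in medium sampled at the end of incubation. Data are mean ± SE of three independent experiments, each run in triplicate.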

[3] = DPPH radical scavenging activity at 100 uM
[4] = tested on: BV-2; assay: Inhibition of NO production in LPS-induced mouse BV2 microglia cells at 10 uM; in short: as §1
[5] = Neuroprotective effect against glutamate-induced toxicity in ICR mouse cultured cortical neurons assessed as cell viability at 10 uM; details: Cortical neurone, read-out: Activity
In short: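 Cultured cortical neurons were co-treated with 60 µM glutamate and compound for 24 h at 37 °C. WST-1 was then added at 1:10 in the conditioned medium for 2 h at 37 °C. Formazan absorbance was read at 450 nm against a 650 nm reference and normalized to untreated control wells. Data are mean ± SE of three independent experiments in triplicate.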

[6] = DPPH radical scavenging activity at 200 uM
[7] = DPPH radical scavenging activity at 10 uM

COc1ccc(/C=C/C(=O)c2cc(F)c(F)c(F)c2)cc1O
Activity [1]: 2.71% | Activity [2]: 22 µM | Activity [3]: 3.25% | Activity [4]: 25.07 µM | viability at 10 µM [5]: 63% | Activity [6]: 5.29% | Activity [7]: 1.99%

COc1cccc(/C=C/C(=O)c2ccc3c(c2)OCO3)c1O
Activity [1]: 14.9% | Activity [2]: 16.44 µM | Activity [3]: 18.6% | Activity [4]: 22.62 µM | viability at 10 µM [5]: 56% | Activity [6]: 22.2% | Activity [7]: 13.9%

COc1cc(/C=C/C(=O)c2cc(F)c(F)c(F)c2)ccc1O
Activity [1]: 23.5% | Activity [2]: 12.11 µM | Activity [3]: 32% | Activity [4]: 19.82 µM | viability at 10 µM [5]: 61% | Activity [6]: 38% | Activity [7]: 22.9%

COc1ccc(/C=C/C(=O)c2ccccc2)cc1O
Activity [1]: 1.46% | Activity [2]: 16.04 µM | Activity [3]: 2.05% | Activity [4]: 18.93 µM | viability at 10 µM [5]: 67% | Activity [6]: 5.38% | Activity [7]: 1.26%

COc1cccc(/C=C/C(=O)c2cc(F)c(F)c(F)c2)c1O
Activity [1]: 3.28% | Activity [2]: 14.72 µM | Activity [3]: 5.5% | Activity [4]: 18.05 µM | viability at 10 µM [5]: 71% | Activity [6]: 6.81% | Activity [7]: 3.08%

COc1cccc(/C=C/C(=O)c2ccccc2)c1O
Activity [1]: 6.09% | Activity [2]: 15.69 µM | Activity [3]: 7.94% | Activity [4]: 17.62 µM | viability at 10 µM [5]: 58% | Activity [6]: 11% | Activity [7]: 5.4%

COc1ccc(C(=O)/C=C/c2cccc(OC)c2O)cc1F
Activity [1]: 1.14% | Activity [2]: 14.19 µM | Activity [3]: 2.42% | Activity [4]: 19.55 µM | viability at 10 µM [5]: 75% | Activity [6]: 2.87% | Activity [7]: 1.74%

COc1cc(/C=C/C=O)ccc1O
Activity [1]: 0.28% | Activity [3]: 0.43% | Activity [6]: 10.6% | Activity [7]: 2.37%

COc1cc(/C=C/C(=O)c2ccc3c(c2)OCO3)ccc1O
Activity [1]: 12% | Activity [2]: 11.32 µM | Activity [3]: 14.1% | Activity [4]: 12.63 µM | viability at 10 µM [5]: 79% | Activity [6]: 25.1% | Activity [7]: 7.9%

COc1cc(/C=C/C(=O)c2ccc(OC)c(F)c2)ccc1O
Activity [1]: 18.9% | Activity [2]: 6.23 µM | Activity [3]: 28.4% | Activity [4]: 14.21 µM | viability at 10 µM [5]: 79% | Activity [6]: 37.5% | Activity [7]: 17.8%

Cc1c(C)c2c(c(C)c1O)CCC(C)(C(=O)O)O2 (stereo not drawn)
Activity [1]: 30.2% | Activity [3]: 62.4% | Activity [6]: 78.2% | Activity [7]: 12.1%

Oc1ccc(/C=C/c2cc(O)cc(O)c2)cc1
Activity [1]: 8.44% | Activity [3]: 28.4% | Activity [6]: 33.8% | Activity [7]: 9.45%

COc1cc(/C=C/C(=O)c2ccccc2)ccc1O
Activity [1]: 11.8% | Activity [2]: 13.16 µM | Activity [3]: 14.4% | Activity [4]: 16.14 µM | viability at 10 µM [5]: 62% | Activity [6]: 22.6% | Activity [7]: 7.53%

COc1ccc(/C=C/C(=O)c2ccc3c(c2)OCO3)cc1O
Activity [1]: 9.14% | Activity [2]: 12.44 µM | Activity [3]: 9.63% | Activity [4]: 21.3 µM | viability at 10 µM [5]: 69% | Activity [6]: 11% | Activity [7]: 8.75%

COc1ccc(/C=C/C(=O)c2ccc(OC)c(F)c2)cc1O
Activity [1]: 1.68% | Activity [2]: 19.98 µM | Activity [3]: 2.73% | Activity [4]: 23.4 µM | viability at 10 µM [5]: 80% | Activity [6]: 5.02% | Activity [7]: 1.55%

COc1ccc(/C=C/C(=O)c2ccc3c(c2)OCO3)cc1OC
Activity [1]: 1.95% | Activity [2]: 20.6 µM | Activity [3]: 1.75% | Activity [4]: 25.69 µM | viability at 10 µM [5]: 61% | Activity [6]: 1.56% | Activity [7]: 3.27%
